Six compounds from ChEMBL document CHEMBL1121880, “Synthesis and antiviral activity of 5-[(cyanomethylene)oxy]-2'-deoxyuridine” (J Med Chem, 1981) can be followed below.

One may read the IC50 as the concentration that inhibits the measured activity by half. High values mean weaker potency in that assay, low ones greater potency in that assay.

Common to all, as to assay type: functional, cell-based
Common to all, as to details: Oryctolagus cuniculus

Assay [1] deals with PRK. Nature of the assay: Concentration required to reduce HSV-1(KOS) induced cytopathogenicity by 50% was measured by the addition of [Me-3H]-dThd. For orientation: Cytopathic effects are the visible damage that an infection or toxin causes in cultured cells.
The test system of assay [2] is PRK. Nature of the assay: Concentration required to reduce HSV-1 induced cytopathogenicity by 50% in primary rabbit kidney (PRK) cells; 1-1.5.
Assay [3] concerns PRK. In words: Concentration required to inhibit incorporation of [1,'2'-3H]dUrd into DNA of primary rabbit kidney (PRK) cells by 50%. In outline: (§1)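 Uninfected primary rabbit kidney cells; IC50 = concentration reducing incorporation of [Me-3H]dThd or [1',2'-3H]dUrd into host cell DNA by 50%.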
The subject of assay [4] is PRK. Nature of the assay: Concentration required to inhibit incorporation of [Me-3H]-dThd into DNA of primary rabbit kidney (PRK) cells by 50%. In outline: as §1
In assay [5] the test system is PRK. In words: Compound was evaluated for antiviral activity in rabbit kidney cells infected with vaccinia virus.
Assay [6] deals with PRK. Nature of the assay: Concentration required to reduce HSV-1(KOS) induced cytopathogenicity by 50% was measured by the addition of [1,'2'-3H]dUrd. In outline:
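HSV-1 (KOS) cytopathogenicity in PRK cells (100 CCID50 inoculum) with dThd or dUrd, unlabelled, added together with test compound at 100 μg/mL final, the highest level not itself inhibiting virus replication. CPE scored at 100% destruction in untreated infected controls; IC50 = concentration halving cytopathogenicity.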

Assay [7] concerns PRK. Nature of the assay: Concentration required to reduce HSV-1(KOS) induced cytopathogenicity by 50% was measured. The method in brief:
(§2)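 PRK cell cultures infected with 100 CCID50 HSV-1 (KOS), then given varying compound concentrations right after virus adsorption, without added nucleoside.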

Assay [8] concerns PRK. Nature of the assay: Concentration required to reduce TK-HSV-1 (B2006) induced cytopathogenicity by 50% in primary rabbit kidney (PRK) cells.
In assay [9] the test system is PRK. In words: Concentration required to reduce HSV-2 induced cytopathogenicity by 50% in primary rabbit kidney (PRK) cells; 7-40.
Assay [10] has as its system PRK. Nature of the assay: Concentration required to reduce HSV-1 induced cytopathogenicity by 50% in primary rabbit kidney (PRK) cells; 2-4.
In assay [11] the test system is PRK. In words: Concentration required to reduce HSV-1(KOS) induced cytopathogenicity by 50%. In outline: as §2
The test system of assay [12] is PRK. Nature of the assay: Concentration required to reduce HSV-2 induced cytopathogenicity by 50% in primary rabbit kidney (PRK) cells; 10-150.
For assay [13], the system named is PRK. Nature of the assay: Concentration required to reduce HSV-2 induced cytopathogenicity by 50% in primary rabbit kidney (PRK) cells; 2-4.
Assay [14] has as its system PRK. Nature of the assay: Concentration required to reduce HSV-1 induced cytopathogenicity by 50% in primary rabbit kidney (PRK) cells; 4-10.
Assay [15] concerns PRK. In words: Concentration required to reduce HSV-1 induced cytopathogenicity by 50% in primary rabbit kidney (PRK) cells.
For assay [16], the system named is PRK. In words: Concentration required to reduce HSV-2 induced cytopathogenicity by 50% in primary rabbit kidney (PRK) cells; 0.2-0.4.
Assay [17] has as its system PRK. Nature of the assay: Concentration required to reduce HSV-1(KOS) induced cytopathogenicity primary rabbit kidney by 50% was measured by the addition of [1,'2'-3H]dUrd.
Assay [18] relates to PRK. In words: Concentration required to reduce HSV-1(KOS) induced cytopathogenicity in primary Rabbit by 50%. In outline: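 Confluent primary rabbit kidney cell cultures inoculated with 100 CCID50 HSV-1 (KOS); varying compound concentrations added immediately after virus adsorption. Cytopathogenicity scored once virus-infected untreated controls reached 100% cell destruction; IC50 = concentration reducing cytopathogenicity by 50%.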

Assay [19] concerns PRK. In words: Concentration required to reduce HSV-1(KOS) induced cytopathogenicity primary rabbit kidney by 50% was measured by the addition of [Me-3H]-dThd.

Converted amounts (≈) assume the structure as drawn. Where only a bound is given, the exact number is not on record here.

For the compound `C#CCOc1cn([C@H]2C[C@H](O)[C@@H](CO)O2)c(=O)[nH]c1=O`, the IC50 was 400 µg/mL (≈ 1420 µM) in the assay with PRK [1]; 1 µg/mL (≈ 3.54 µM) with PRK [2]; 100 µg/mL (≈ 354 µM) with PRK [3]; 200 µg/mL (≈ 709 µM) in the assay on PRK [4]; 20 µg/mL (≈ 70.9 µM) in the assay with PRK [5]; 40 µg/mL (≈ 142 µM) with PRK [6]. Moreover, the 50% inhibitory concentration (IC50) in the assay with PRK [7] was 0.7 µg/mL (≈ 2.48 µM); with PRK [8] it was greater than 200 µg/mL; in the assay with PRK [9] it was 19 µg/mL (≈ 67.3 µM).

As for `N#CCOc1cn([C@H]2C[C@H](O)[C@@H](CO)O2)c(=O)[nH]c1=O`, the IC50 is greater than 400 µg/mL in the assay on PRK [1]; greater than 400 µg/mL with PRK [3]; 400 µg/mL (≈ 1410 µM) in the assay on PRK [4]; 150 µg/mL (≈ 530 µM) in the assay on PRK [5]; greater than 400 µg/mL with PRK [6]; 2 µg/mL (≈ 7.06 µM) in the assay with PRK [10]. Also, the IC50 in the assay with PRK [11] is 1.5 µg/mL (≈ 5.3 µM); in the assay with PRK [8], greater than 400 µg/mL; in the assay with PRK [12], 10 µg/mL (≈ 35.3 µM).

On to `Nc1ncnc2c1ncn2[C@@H]1O[C@H](CO)[C@@H](O)[C@@H]1O` [VIDARABINE], for which the IC50 in the assay with PRK [1] is 1 µg/mL (≈ 3.74 µM); in the assay with PRK [3], 10 µg/mL (≈ 37.4 µM); in the assay with PRK [4], 20 µg/mL (≈ 74.8 µM); with PRK [5] it was 0.4 µg/mL (≈ 1.5 µM); in the assay on PRK [6] it was 1 µg/mL (≈ 3.74 µM); in the assay on PRK [7], 4 µg/mL (≈ 15 µM). Moreover, the IC50 in the assay on PRK [13] is 3 µg/mL (≈ 11.2 µM); in the assay with PRK [14], 7 µg/mL (≈ 26.2 µM); with PRK [8], 10 µg/mL (≈ 37.4 µM).

Regarding `O=c1[nH]c(=O)n([C@H]2C[C@H](O)[C@@H](CO)O2)cc1I` [IDOXURIDINE], the IC50 was determined as 0.3 µg/mL (≈ 0.847 µM) in the assay on PRK [3]; 1 µg/mL (≈ 2.82 µM) in the assay with PRK [4]; 0.4 µg/mL (≈ 1.13 µM) with PRK [5]; 0.1 µg/mL (≈ 0.282 µM) with PRK [15]; 200 µg/mL (≈ 565 µM) in the assay on PRK [8]; 0.2 µg/mL (≈ 0.565 µM) in the assay with PRK [16].

For `N#Cc1cn([C@H]2C[C@H](O)[C@@H](CO)O2)c(=O)[nH]c1=O`, the IC50 is 8 µg/mL (≈ 31.6 µM) in the assay with PRK [3] and greater than 400 µg/mL in the assay on PRK [4].

`O=c1[nH]c(=O)n([C@H]2C[C@H](O)[C@@H](CO)O2)cc1F` [FLOXURIDINE]: the IC50 is 10 µg/mL (≈ 40.6 µM) in the assay on PRK [17], 1 µg/mL (≈ 4.06 µM) in the assay with PRK [18] and greater than 400 µg/mL in the assay on PRK [19].
